# T cruzi repl = inhibitors of intracellular T. cruzi growth, primary screen, luminescence, NIH3T3 host cells; T. cruzi beta-gal in NIH3T3, 90 h; inhibition, % (test concentration not listed); 300,000 compounds, 1.4% hits; AID 1885, 2009;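 active = mean inhibition across valid replicates above about 55%, limit read from the data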;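 also: signal also drops with host cell toxicity which is not excluded here; 0% = plate median of DMSO wells and 100% = zero luminescence signal; higher percent means less beta-gal luminescence so fewer parasites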
#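 System: NIH/3T3 fibroblasts plus reporter T. cruzi. Medium: DMEM plus 2% FBS. Probe or stimulus: 5000 reporter trypomastigotes per well. Compound: single 50 nL compound addition per well in DMSO. Incubation: co-culture of at least 90 h after 3 h attachment. Detection: GalScreen β-gal luminescence, detergent lysis, 60 min. Evaluation: parasite load inhibition, %.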
# HSF-1 act = HSF-1 activators, primary screen, NIH3T3-HGL cells, MG132 stress, luminescence, single point; NIH3T3-HGL HSF-1 luciferase reporter, 8 h; 100% = twice DMSO control signal; activation, % at 9 µM; 300,000 compounds, 1.7% hits; AID 504408, 2011;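 active = mean replicate activation of at least 50% with a set share of replicates each reaching 50%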;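 also: 0% = median of the neutral control wells and 100% = twice that signal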
# GPR7 antag = GPR7 receptor antagonists, primary screen, cell-based, fluorescence, single concentration. inhibition, % at 4.4 µM. GPR7-expressing cells, fluorescence antagonist assay. AID 1861, 2009. Neuropeptides B/W receptor type 1 (Homo sapiens), P48145. 290,000 compounds, 1.1% hits; in the data active = inhibition above about 16%, passing the limit was not always enough;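 also: cells stimulated with the agonist NPW; 0% = agonist with vehicle and 100% = vehicle without agonist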
# Target sequence (P48145 whole entry, looked up): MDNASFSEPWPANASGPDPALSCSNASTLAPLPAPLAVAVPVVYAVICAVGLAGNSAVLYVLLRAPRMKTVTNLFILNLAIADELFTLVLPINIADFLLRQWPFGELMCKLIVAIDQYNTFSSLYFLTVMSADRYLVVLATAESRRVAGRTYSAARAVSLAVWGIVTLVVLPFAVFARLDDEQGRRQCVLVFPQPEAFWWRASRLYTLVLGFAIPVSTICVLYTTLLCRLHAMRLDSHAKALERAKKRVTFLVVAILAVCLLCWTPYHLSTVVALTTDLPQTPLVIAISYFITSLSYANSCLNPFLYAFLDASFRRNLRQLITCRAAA
# HSF1 inhib = HSF1 inhibitors in luciferase reporter cells, primary screen, cell-based, NIH3T3, luminescence. NIH3T3-HGL HSE-luciferase, MG132-induced, luminescence 8 h; active compounds read low. activity change, negative = inhibition, % at 7.5 µM (by protocol). 300,000 compounds, 0.77% hits;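 active = more than half of replicate wells show activity change below -50%, luminescence cut by over half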;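 also: luciferase reports HSF-1 transcriptional activity via heat shock element; 0% = median of DMSO wells and -100% = zero luminescence signal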
# 697 NFkB inh = inhibitors of PMA/ionomycin-induced NF-kB reporter, 697 cells, primary screen, B-cell NF-kB inhibitor project, cell-based, luminescence, uHTS | 697 B-cell NF-kB luciferase reporter, 16 h | inhibition, % at 4 µM | 330,000 compounds, 0.33% hits | AID 435022, 2010; in the data active = inhibition above about 35%
# Jurkat NFkB inh = inhibitors of induced NF-kB luciferase reporter, primary screen, TCR NF-kB activation inhibitor project, cell-based, luminescence, uHTS | AID 435003, 2010 | inhibition, % at 4 µM | Jurkat, PMA/ionomycin-induced NF-kB luciferase reporter | 330,000 compounds, 0.53% hits; in the data active = inhibition above about 50%
# 697 NFkB conf = PMA/ionomycin-induced NF-kB reporter inhibitors, 697 retest, confirmation, B-cell NF-kB inhibitor project, cell-based, luminescence, single concentration; 2,000 compounds, 35% hits; 697 B-cell NF-kB luciferase, 16 h; inhibition, % at 4 µM; shares compounds with 697 NFkB inh; AID 449746, 2010; in the data active = inhibition mostly above about 28%, no sharp cut-off; inactive = mostly below about 22%
# The depositor's hits bear a star; i = inactive; ? = inconclusive; · = no result given. Sampled rows, rich in hits. Any-hit rate of the full collection: about 4.8%.
SMILES,T cruzi repl,HSF-1 act,GPR7 antag,HSF1 inhib,697 NFkB inh,Jurkat NFkB inh,697 NFkB conf
O=C(/C=C/Nc1ccc(Br)cc1F)c1ccco1,8,21,-14,4,-289,-65,-20
O=C(Nc1ccc(-c2noc(-c3cccs3)n2)cc1)c1cccnc1,21,42,-1,23,-289,-101,-280
O=C(CSc1ccccn1)Nc1cccc(S(=O)(=O)N2CCCC2)c1,·,·,·,·,3,-22,·
Nc1nn(-c2ccccc2)c(N)c1N=Nc1ccccc1F,-14,59*,6,24,-444,-30,-254
COc1ccc2ccc(OC)c(/C=N/n3cnnc3)c2c1,1,-1,-5,9,8,0,·
Cc1ccc(-c2noc(CCC(=O)NCC3CCCO3)n2)cc1 (stereo not given),-1,17,-2,-5,19,15,·
Cc1ccc(NC(=O)Nc2ccc([N+](=O)[O-])cc2)nc1,26,11,-6,5,-91,10,·
O=C(NCCC1CCCCN1S(=O)(=O)c1ccccc1)C(=O)Nc1ccccc1F (stereo not given),12,10,·,7,-11,-4,·
Clc1cccc(Cl)c1CON/C=N/c1ncnc2sccc12,6,-2,-6,0,-30,-1,·
COc1ccc(/C=C2\SC(=S)N(CCCC(=O)NNC(=O)c3ccccc3O)C2=O)cc1,9,-23,5,-7,74*,4,69*
Cc1cc(-c2sccc2C)nc(-n2cccc2)n1,-4,10,-6,8,3,-12,·
CNC(=O)CCc1nc(-c2ccc(C(C)(C)C)cc2)no1,-5,18,-8,9,84*,-91,72*
CC1CCN(CCc2nc3cc(NC(=O)COc4ccccc4)ccc3n2C)CC1,3,41,3,39,-17,-30,·
CCCn1nnnc1NCc1cccc(Cl)c1,-15,-5,-4,-4,8,2,·
CCC(=O)NNc1nc2c(C)cc(C)cc2s1,-17,17,-7,-5,2,-24,·
CCC(C(=O)Oc1c(C(C)C)cccc1C(C)C)c1ccccc1 (stereo not given),·,·,·,·,1,9,·
c1ccc2c(c1)CCN(C1=Nc3cccc4cccc1c34)C2,·,·,1,·,-5,0,·
Cc1ccc2oc(C(=O)NCc3ccc4c(c3)OCO4)c(C)c2c1,2,11,-5,3,-4,-7,·
NC(=O)CN1CCOCCOCCOCCOCCOCC1,-15,-19,-13,-7,3,8,·
NC1(C#Cc2ccc3c(=O)c4ccccc4sc3c2)CCCCC1,·,·,·,·,-80,-3,·
Cc1c(NC(=O)CSc2nnc3c4ccccc4n(CCc4ccccc4)c3n2)c(=O)n(-c2ccccc2)n1C,33,88*,-12,66,i,-32,i
Cc1ccc(/C=C/c2nc3ccccc3s2)s1,6,-76,-12,-75*,-381,-106,-277
Cc1ccc(SCC(=O)NC(=O)NCc2ccccc2)c(C)c1,4,17,-10,14,11,-7,·
CCCC#Cc1ccc2c(c1)COc1c3ccccc3nn1-2,6,-20,·,-8,-197,-125,·
CCn1cc(C(=O)O)c(=O)c2cnc(N3CCN(C(=S)NC(=O)c4ccc(Cl)cc4)CC3)nc21,4,-9,-16,-6,38*,18,-1
SMILES,T cruzi repl,HSF-1 act,GPR7 antag,HSF1 inhib,697 NFkB inh,Jurkat NFkB inh,697 NFkB conf
O=C(Nc1cccc(Cl)c1)Nc1ccccc1C(=O)O,-20,5,0,8,-273,-115,-333
Cn1c(=O)c2c(SCC(=O)Nc3ccccc3F)nc(-c3ccccc3F)nc2n(C)c1=O,2,-8,-12,-2,48*,7,12*
CCCN1C(=O)/C(=C/c2c(N3CCNC(=O)C3CC(=O)OCC)nc3c(C)cccn3c2=O)SC1=S (stereo not given),22,-40,-6,-40,37*,10,36*
COCOc1ccc(-c2oc3c(C/C=C(\C)CCC=C(C)C)ccc(O)c3c(=O)c2OCOC)c(OCOC)c1,-10,10,·,-1,2,-6,·
Cc1cccc(NC(=O)CSc2nc(C)c(Cc3ccccc3)c(=O)[nH]2)c1C,-14,42,-5,4,5,-6,·
COc1ccccc1N(Cc1ccccc1)S(=O)(=O)c1cccc(C(=O)Nc2cc(C)ccn2)c1,44,6,-22,-1,-412,-94,-446
COc1cc(CN2CCCC(C(=O)c3ccc(C(C)(C)C)cc3)C2)cc(OC)c1O (stereo not given),44,-5,-15,-6,-16,-13,·
CCOc1ccc(Nc2nnc(Cc3ccc(OC)cc3)c(=O)[nH]2)cc1,-13,-9,1,-15,5,-1,·
COc1ccccc1C(=O)NC(=S)Nc1ccc(Cc2ccncc2)cc1,-4,4,-40,-6,3,-5,·
COc1cccc(/C=N\NC(=O)c2sc(N)nc2C)c1OC,-8,15,2,2,39*,2,8
CC1CCC(CN2C(Nc3ccccc3)=NC[C@@H]2Cc2ccccc2)CC1 (stereo not given in full),·,·,·,·,-25,-3,·
Cc1ccc(-c2nnc(-c3ccccc3Br)o2)cc1,-13,?,-1,30,-277,-129,-281
O=C(Nc1ccccc1C(=O)Nc1nnc(C(F)(F)F)s1)c1ccccc1,59*,-7,-11,-8,96*,-3,94*
CNC(=O)C(=O)NCCN1CCN(C(=O)c2ccc([N+](=O)[O-])cc2)CC1,-18,8,5,2,35*,10,15
Cc1ccc2nc(-c3ccc(NC(=O)CN4CCN(c5ccccn5)CC4)cc3)sc2c1,-2,-11,-18,1,-290,-79,-230
O=C(N/N=C/c1cccc([N+](=O)[O-])c1)c1ccc(Br)cc1,5,9,-8,15,-5,-1,·

# High-throughput results: PubChem, several laboratories
